Rows were chosen to be rich in hits. Some 2.4% of all compounds tested hit in one or more screens of this group.
beta cell repl = inducers of beta-cell replication in MIN6 cells. MIN6 cells proliferation, ATPlite luminescence, 48 h; cells starved in 0.2% serum; 100% = growth in 10% serum. proliferation, % at 10 µM. hit rate 0.29% among 330,000;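 active = compounds whose signal lies at least 3.5 SD above the mean of all wells on their plate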;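 also: 0% = DMSO-treated cells in low-serum medium and 100% = 10% serum control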
Myeloid diff 2 = myeloid differentiation induction; ER-HoxA9 myeloid progenitors, lysozyme-GFP differentiation, flow cytometry; hit rate 1% among 360,000; calls only at 10 µM;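 active = normalized GFP-positive differentiation at or above the plate's own cutoff, the solvent-only control mean plus 3 SD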;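 also: cells exposed to compound for four days before flow analysis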
DAGLB inh = diacylglycerol lipase beta (human) inhibition; AID 504411; HEK293T DAGLB membrane lysate, EnzChek fluorogenic substrate; inhibition, % at 5.17 µM; Q8NCG7; hit rate 0.059% among 340,000; in the data active = inhibition above about 34%;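 also: 0% = enzyme with vehicle and 100% = wells lacking enzyme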
SENP1 inh = SENP1 (human) catalytic domain inhibition. inhibition, % at 10 µM. recombinant SENP1 catalytic domain, CyPet-SUMO1-YPet FRET cleavage. AID 624204. Q9P0U3. hit rate 0.21% among 360,000;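 active = inhibition at least 30% at 10 µM, raw YFP signal under a set limit, fluorescence ratio 0.5 to 1.5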;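 also: 0% = enzyme with DMSO and 100% = no enzyme wells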
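Compound: 10 µM single point, 0.5% DMSO; Test system: hSENP1 catalytic domain, recombinant; Timing: 50 min reaction at room temperature; Technique: FRET, CFP and YFP emission; Control set: no-enzyme wells low, DMSO-plus-enzyme wells high control.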
MT1-MMP act inh = blocks activation of human MT1-MMP; P50281; HT1080 RFP-PRO-GFP cells, GFP/RFP ratio fluorescence, overnight; percent of plate control window, DMSO zero; GFP/RFP ratio change, % at 20 µM; hit rate 0.061% among 360,000;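 active = GFP/RFP ratio change of at least 30% with cell ATP level not reduced by more than half and red fluorescence within 50% of control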
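Compound: 20 µM single dose, 1% DMSO / System: HT1080 RFP-PRO-GFP cells / Controls: DMSO and RFP-L50D-GFP cell wells / Read-out basis: GFP/RFP fluorescence ratio / Schedule: overnight compound exposure at 37 °C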
CendR NRP1 mod = NRP-1/CendR interaction modulation; O14786; FAM-RPARPAR peptide binding to NRP-1, fluorescence polarization; inhibition, % at 25 µM; hit rate 0.85% among 360,000; AID 602438;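 active = inhibition or corrected inhibition above about 18%, plus a signal ratio from 0.5 to 1.5, limit read from the data, passing the limit was not always enough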
Target sequence (O14786 whole entry, looked up): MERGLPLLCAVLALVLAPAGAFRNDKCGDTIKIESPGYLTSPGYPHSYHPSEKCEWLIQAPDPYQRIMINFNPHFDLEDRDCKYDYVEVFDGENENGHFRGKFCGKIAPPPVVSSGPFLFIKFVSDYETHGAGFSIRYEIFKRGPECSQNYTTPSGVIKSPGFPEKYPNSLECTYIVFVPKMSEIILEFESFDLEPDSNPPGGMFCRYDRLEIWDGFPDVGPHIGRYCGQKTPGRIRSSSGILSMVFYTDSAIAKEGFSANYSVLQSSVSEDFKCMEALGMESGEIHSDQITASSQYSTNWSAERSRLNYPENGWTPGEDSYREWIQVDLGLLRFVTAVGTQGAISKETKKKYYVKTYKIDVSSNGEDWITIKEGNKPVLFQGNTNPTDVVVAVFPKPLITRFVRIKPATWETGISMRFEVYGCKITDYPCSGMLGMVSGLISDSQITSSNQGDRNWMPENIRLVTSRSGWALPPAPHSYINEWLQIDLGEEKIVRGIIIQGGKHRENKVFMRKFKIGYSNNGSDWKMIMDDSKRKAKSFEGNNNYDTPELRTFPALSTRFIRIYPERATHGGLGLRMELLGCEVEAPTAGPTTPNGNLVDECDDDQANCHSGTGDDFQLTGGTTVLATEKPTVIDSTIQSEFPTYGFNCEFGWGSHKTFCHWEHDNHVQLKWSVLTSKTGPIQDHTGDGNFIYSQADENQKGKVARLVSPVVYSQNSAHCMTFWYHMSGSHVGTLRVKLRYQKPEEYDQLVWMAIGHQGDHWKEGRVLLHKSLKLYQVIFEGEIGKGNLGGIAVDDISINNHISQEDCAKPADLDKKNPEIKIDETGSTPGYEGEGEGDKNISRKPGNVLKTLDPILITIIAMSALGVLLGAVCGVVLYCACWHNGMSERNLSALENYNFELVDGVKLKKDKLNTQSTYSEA
SENP1 conf = SENP1 (human) inhibition, single concentration confirmation; shares compounds with SENP1 inh; recombinant SENP1, CyPet-SUMO1-YPet FRET cleavage; inhibition, % at 10 µM; hit rate 34% among 520; in the data active = inhibition mostly above about 35%, no sharp cut-off; inactive = mostly below about 32%;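 also: 0% = enzyme with DMSO and 100% = no enzyme control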
SENP1 kin conf = confirmation of human SENP1 SUMO protease inhibitors, kinetic | shares compounds with SENP1 inh | recombinant SENP1, CyPet-SUMO1-YPet FRET kinetic cleavage | inhibition, % at 10 µM | hit rate 26% among 520; in the data active = inhibition mostly above about 32%, no sharp cut-off; inactive = mostly below about 29%;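 also: 0% = DMSO with enzyme and 100% = no enzyme substrate only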
* marks the source's active call; other numbers are inactive results; i = inactive; ? = inconclusive; · = no result given; + = active, no number.

SMILES | beta cell repl | Myeloid diff 2 | DAGLB inh | SENP1 inh | MT1-MMP act inh | CendR NRP1 mod | SENP1 conf | SENP1 kin conf
CCOc1cc(Br)cc(/C=C2\SC(=Nc3ccccc3)NC2=O)c1O | -5 | i | 5 | 35* | -18 | -20 | 69* | 45*
CN1CCN(c2ccc(-c3cccc4nccn34)cn2)CC1 | · | i | · | 0 | 2 | 1 | · | ·
O=C1NC[C@@H](c2ccccc2)OC(=O)[C@@H](Cc2ccc(F)cc2)CC/C=C/C[C@H]1CC(=O)N(CCO)Cc1ccccc1 | -6 | ? | 3 | 4 | 7 | 1 | · | ·
O=c1[nH]c(/C(Cl)=C/c2cc(Cl)ccc2O)nc2cc(Cl)ccc12 | 0 | i | 6 | 59* | -14 | -11 | 89* | 73*
Fc1ccc(-c2nnn3c2nc(NCc2ccccc2)c2ccccc23)cc1 | -2 | i | 0 | -43 | 4 | 5 | · | ·
NC(=O)CCCn1c(C(=O)c2cc(Cl)c(N)c(Cl)c2)c2ccc([N+](=O)[O-])cc2[n+]1[O-] | -7 | ? | 8 | 30* | -3 | -6 | 20 | 3
CCOCCCNS(=O)(=O)c1ccc(NC(=O)CN2C(=O)c3ccccc3C2=O)cc1 | 2 | i | -1 | 29* | 5 | -1 | 1 | -2
COc1cc(C2C(C#N)=C(N)OC3=C2C(=O)CCC3)cc2c1OCO2 (stereo unspecified) | -2 | i | -1 | 1 | 2 | 4 | · | ·
CCCOC(=O)Nc1nc2ccccc2o1 | -2 | i | -5 | 30* | -23 | -36 | 2 | 3
Cc1nc2ccc(NS(=O)(=O)c3c(F)cccc3F)cc2s1 | 0 | i | 0 | 52* | -1 | -38 | 26 | 25*
CCO[C@H]1OC(C(=O)NC2CC2)=C[C@@H](C2CC2)[C@@H]1CCCO | -3 | i | -3 | 2 | -3 | 11 | · | ·
COCCNC(=O)c1cccc2c1C(=O)c1ccc(N3CCOCC3)cc1S2(=O)=O | -3 | i | -1 | 73* | -6 | -33 | 58* | 40*
COc1c(/C=C2\SC(=Nc3ccccc3Cl)NC2=O)cccc1[N+](=O)[O-] | -5 | i | 11 | 1 | 10 | -12 | · | ·
Cc1ccc(NC(=O)CNC(=O)CC23CC4CC(CC(C4)C2)C3)c(O)c1 | -2 | i | 0 | -3 | -1 | 1 | · | ·
COc1cccc2c1-c1c(O)cccc1C2=O | -2 | i | 3 | 31* | 2 | -3 | 42* | 26
CC(C)CC(NS(=O)(=O)c1ccccc1)C(=O)O (stereo unspecified) | 2 | i | -2 | 2 | -3 | 14 | · | ·
Fc1ccc(/C=N/Nc2nnnn2-c2ccccc2)cc1 | 5 | i | 2 | 0 | 4 | 1 | · | ·
COc1cccc(-c2nc3nc(C)cc(C)n3c2Nc2c(C)cccc2C)c1 | · | i | · | 64* | -16 | -133 | 36* | 20
CCOc1ccc(Oc2ccc(Cl)cc2N)cc1 | -3 | i | -10 | 0 | 2 | 6 | · | ·
O=C(NC1CCN(c2ncccn2)CC1)c1ccccc1Cl | -3 | i | 1 | 0 | 1 | 11 | · | ·
O=C(O)CCCC(=O)Nc1cccc2cccnc12 | 1 | i | 1 | 34* | 0 | -8 | 2 | -4
CC1CCCCN1C(=O)Cn1nnc(-c2cccnc2)n1 (stereo unspecified) | 1 | i | -1 | 30* | -27 | 16 | 34 | 23
CCCNC(=O)CS(=O)(=O)Cc1nc(-c2cccc(OC)c2)oc1C | 1 | i | 0 | 0 | 1 | -12 | · | ·
COc1ccc(C(=O)/C=C/Nc2c(C)n(C)n(-c3ccccc3)c2=O)cc1OC | 0 | i | 0 | 31* | 1 | 0 | -1 | 4
NNC(=O)c1cc(-c2ccc(N)cc2)nc2ccc(Br)cc12 | -1 | i | · | 49* | 7 | 8 | 26 | 23
SMILES | beta cell repl | Myeloid diff 2 | DAGLB inh | SENP1 inh | MT1-MMP act inh | CendR NRP1 mod | SENP1 conf | SENP1 kin conf
CN(C)c1ccc(/C=N/NC(=O)C(=O)/C=C2\NC3(CCCC3)Cc3ccccc32)cc1 | 0 | i | 9 | 53* | -6 | -32 | 37* | 28
CC(C)(C)N1C(=O)c2ccccc2NC(=O)C1C(=O)Nc1ccc2c(c1)OCCO2 (stereo unspecified) | · | i | · | 1 | 4 | 2 | · | ·
C=CCC(O)(CC=C)C(C)N (stereo unspecified) | 1 | i | -7 | 1 | -1 | -29 | · | ·
FC(F)(F)c1cccc(NC(=S)N2CCCC2)c1 | -2 | i | 0 | 8 | 0 | 17 | · | ·
CC1CCN(S(=O)(=O)c2ccc(NC(=O)CN3CCCC3)cc2)CC1 | 0 | i | 1 | 1 | 0 | 1 | · | ·
O=C1NNC(=O)C2C3C=CC(C4CC34)C12 (stereo unspecified) | 0 | i | 1 | 2 | 2 | -8 | · | ·
Cn1cc(C(=O)c2ccc(Cl)cc2Cl)cc1C(=O)N/N=C(\N)COc1ccc(Cl)cc1 | -7 | i | 4 | 2 | -4 | -1 | · | ·
Cc1cccc(-n2c(SCC(=O)c3c(N)n(C4CC4)c(=O)[nH]c3=O)nnc2N2CCOCC2)c1 | -2 | i | 0 | 0 | 1 | -6 | · | ·
CCCOc1ccc(/C=N/NC(=O)c2ccc3c(c2)OCO3)c(OCCC)c1 | 0 | i | -3 | 0 | 0 | 0 | · | ·
Cc1ccc(C(=O)NNC(=O)CSc2nnc3c(n2)[nH]c2ccc(F)cc23)cc1 | -6 | i | 0 | -17 | 4 | 8 | · | ·
COc1ccc(N(C)C(=O)Nc2ccc3nsnc3c2)cc1 | · | i | -7 | 56* | -3 | -7 | 8 | 9
CCCCn1nnnc1C1(C)CCC(=O)N1c1ccc(N2CCOCC2)cc1 (stereo unspecified) | · | i | · | 3 | 6 | -22 | · | ·
Cc1ccc(C(C)C)c(OCCCN(C)Cc2ccccc2)c1 | 0 | i | -13 | 2 | -4 | 10 | · | ·
CCOC(=O)C1=C(c2ccccc2)NC(=O)NC1c1cc(Cl)c(O)c(OC)c1 (stereo unspecified) | 0 | i | 0 | 32* | -2 | 3 | 30 | 23
CN(C)c1nc(-c2ccc([N+](=O)[O-])cc2)cs1 | -1 | i | -4 | 46* | 2 | 1 | 20 | 25
Cc1cc(C)n2c(Nc3c(C)cccc3C)c(-c3ccccn3)nc2n1 | · | i | · | 63* | -8 | -88 | 29 | 16
CC(=O)Nc1cc(-c2ccc(N3CCN(C)CC3)cc2)cn2c(-c3ccccc3)cnc12 | · | i | · | 48* | -19 | -20 | 39* | 28
